The target of data set [1] is Apoptosis regulator Bcl-2 (Homo sapiens, UniProt P10415). In words: Inhibition of BCL-2 (unknown origin) incubated for 1 hr by TR-FRET assay.
Data set [2] deals with T1, Bcl-2-like protein 1 (Homo sapiens, UniProt Q07817). The data set can be described thus: Inhibition of BCL-XL (unknown origin) incubated for 1 hr by TR-FRET assay.
The target of data set [3] is T1, Bcl-2-like protein 1. In words: Inhibition of BCL-XL (unknown origin) incubated for 1 hr in presence of 1% human serum by TR-FRET assay. (In TR-FRET formats the signal depends on donor and acceptor labels being close together.)
A short description of data set [4]: Cytotoxicity against BCL-XL-dependent human NCI-H146 cells in presence of 10% human serum incubated for 48 hrs by Cell titerGlo reagent based assay. The data set is classed as functional. The conditions noted are these: NCI-H146, 48 h.
The target in data set [5] is T1, Bcl-2-like protein 1. In words: Binding affinity to BCL-XL (unknown origin).
Data set [6] concerns Mus musculus. The data set can be described thus: Reduction in platelets count in SCID-Beige mouse at 5 mg/kg, ip after 6 hrs. It is filed as functional, organism-based. Also on record: dose 5 mg/kg. Summed up: (§1)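 Nontumor-bearing female SCID-Beige mice received a single IP dose of 5 mg/kg in the 5% DMSO/10% EtOH/20% Cremophor ELP/65% DSW vehicle. Blood was taken by retro-orbital bleed at regular intervals after dosing and platelets were counted.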

For data set [7], the target named is Induced myeloid leukemia cell differentiation protein Mcl-1 (Homo sapiens, UniProt Q07820). The data set can be described thus: Binding affinity to MCL1 (unknown origin).
Sequence of Induced myeloid leukemia cell differentiation protein Mcl-1 (Q07820 whole entry): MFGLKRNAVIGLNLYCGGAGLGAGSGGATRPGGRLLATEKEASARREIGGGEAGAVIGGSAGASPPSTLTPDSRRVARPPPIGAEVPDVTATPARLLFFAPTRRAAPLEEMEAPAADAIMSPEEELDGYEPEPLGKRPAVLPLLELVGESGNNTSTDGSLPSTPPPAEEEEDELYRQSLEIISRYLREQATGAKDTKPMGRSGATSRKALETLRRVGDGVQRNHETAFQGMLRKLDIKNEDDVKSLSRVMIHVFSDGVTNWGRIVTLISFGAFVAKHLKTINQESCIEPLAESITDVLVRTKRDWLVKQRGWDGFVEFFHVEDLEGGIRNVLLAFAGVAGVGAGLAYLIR
The target of data set [8] is T2, Bcl-2-like protein 2 (Homo sapiens, UniProt Q92843).
T2 sequence (Q92843 whole entry): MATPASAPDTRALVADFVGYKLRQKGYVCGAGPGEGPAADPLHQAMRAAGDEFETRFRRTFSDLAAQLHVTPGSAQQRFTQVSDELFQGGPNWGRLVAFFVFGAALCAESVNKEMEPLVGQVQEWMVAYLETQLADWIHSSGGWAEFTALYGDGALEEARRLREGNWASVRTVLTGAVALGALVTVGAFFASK
The data set can be described thus: Binding affinity to BCL-W (unknown origin).

Data set [9] in a line: AUC in SCID-Beige mouse at 5 mg/kg, ip. It is filed as ADME, organism-based. On the set-up: dose 5 mg/kg, route intraperitoneal. The conditions noted are these: plasma. The procedure, abridged:
(§2)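 Nontumor-bearing SCID-Beige mice got a single IP dose of 5 mg/kg. Vehicle was 5% DMSO, 10% EtOH, 20% Cremophor ELP and 65% DSW. Pharmacokinetic parameters were taken from plasma exposure after the single dose.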

For data set [10], the system named is Mus musculus. The data set can be described thus: Reduction in platelets count in SCID-Beige mouse at 5 mg/kg, ip after 72 hrs. The data set is classed as functional, organism-based. On the set-up: dose 5 mg/kg. The procedure, abridged:
as §1

The nature of data set [11]: Drug concentration in SCID-Beige mouse at 5 mg/kg, ip after 12 hrs. It is filed as ADME, organism-based. Also on record: dose 5 mg/kg, route intraperitoneal. To be noted: in vivo, read-out: Drug uptake. The procedure, abridged: as §2
Data set [12] in a line: Cmax in SCID-Beige mouse at 5 mg/kg, ip. The data set is classed as ADME, organism-based. Also on record: dose 5 mg/kg, route intraperitoneal. To be noted: in vivo. Summed up: as §2
Data set [13] can be described thus: Tmax in SCID-Beige mouse at 5 mg/kg, ip. On the set-up: dose 5 mg/kg, route intraperitoneal. To be noted: in vivo. It is filed as ADME, organism-based. The procedure, abridged:
as §2

Data set [14] in a line: Antitumor activity against BCL-XL-dependent human NCI-H146 cells xenografted in SCID-Beige mouse assessed as tumor growth inhibition at 5 mg/kg, ip for 14 days. The conditions noted are these: route intraperitoneal. The data set is classed as functional. Summed up:
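Female SCID-Beige mice carried subcutaneous NCI-H146 xenografts and were dosed at 5 mg/kg IP QD ×14, or with an equal volume of vehicle (5% DMSO/10% EtOH/20% Cremophor ELP/65% DSW). There were 5 mice per time point. Tumor volume was calculated as W²·L·0.5 from perpendicular diameters and tracked over time. Treated and untreated groups were compared by Student's t test (p < 0.05).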
In general terms: In xenograft studies the graft and the host belong to different species.

A short description of data set [15]: Cytotoxicity against BCL-XL-dependent human NCI-H146 cells in presence of 10% human serum.

As usually defined, the Ki is the dissociation constant of the complex between target and ligand, obtained from inhibition or displacement. The EC50 is the concentration giving half of the maximal effect. The term Kd denotes the concentration at which binding is half-saturated. Higher therefore signals a looser complex. The AUC is concentration integrated over time. A lower AUC goes with low exposure. By Cmax is commonly meant the highest concentration seen after dosing. One may read the Tmax as the time from dosing to the highest level.

Molecules are shown by their SMILES. Activity calls are given as the source filed them. No cut-off for these calls is given here. Where only a bound is given, the exact number is not on record here.

T1 sequence (Q07817 whole entry): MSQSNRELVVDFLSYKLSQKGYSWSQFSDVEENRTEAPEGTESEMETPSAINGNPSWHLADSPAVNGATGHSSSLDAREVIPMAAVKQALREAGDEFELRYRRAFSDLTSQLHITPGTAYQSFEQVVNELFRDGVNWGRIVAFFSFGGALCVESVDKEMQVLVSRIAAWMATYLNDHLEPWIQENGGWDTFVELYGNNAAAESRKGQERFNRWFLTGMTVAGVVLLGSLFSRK
Sequence of Apoptosis regulator Bcl-2 (P10415 whole entry): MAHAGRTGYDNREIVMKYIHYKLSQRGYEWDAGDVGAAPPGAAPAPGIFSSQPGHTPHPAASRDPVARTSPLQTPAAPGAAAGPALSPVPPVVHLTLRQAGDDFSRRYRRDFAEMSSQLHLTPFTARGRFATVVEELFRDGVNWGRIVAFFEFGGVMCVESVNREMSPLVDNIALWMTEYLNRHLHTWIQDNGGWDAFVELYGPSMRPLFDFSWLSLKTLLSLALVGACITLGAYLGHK

For the compound `O=C(Nc1nc2ccccc2s1)c1cccc2c1CN(c1nc(C(=O)O)c(CCOc3cccc(-n4ncc5cncnc54)c3)s1)CC2`, the Ki was determined as 0.1 µM in data set [1], 2.22 nM in data set [2] and 41.1 nM in data set [3].
Take `CN(C)CC#Cc1cc(F)c(OCCCc2sc(N3CCc4cccc(C(=O)Nc5nc6ccccc6s5)c4C3)nc2C(=O)O)cc1F`: the Ki in [1] was determined as 0.09 µM; in data set [2], 0.03 nM; in data set [3], 0.33 nM. Also, the EC50 in data set [4] stood at 0.126 µM.
Regarding `CN(C)CCCNc1ncnc2c1cnn2-c1ccc(OCCCc2sc(N3CCc4cccc(C(=O)Nc5nc6ccccc6s5)c4C3)nc2C(=O)O)cc1`, the results for the Ki in data set [1] and in data set [2] were 0.24 µM and less than 0.01 nM, respectively.
`CN1CCN(CCCNc2ncnc3c2cnn3-c2ccc(OCCCc3sc(N4CCc5cccc(C(=O)Nc6nc7ccccc7s6)c5C4)nc3C(=O)O)cc2)CC1`: the Ki was less than 0.01 nM in [2] and 0.03 nM in data set [3].
The compound `c1ccc(-n2ncc3cncnc32)cc1` gave a Kd in data set [5] of 4000 µM.
Take `O=C(Nc1nc2ccccc2s1)c1cccc2c1CN(c1nc(C(=O)O)c(CCCOc3ccc(-n4ncc5cncnc54)cc3)s1)CC2`: the results for the Ki in data set [1], in data set [2] and in data set [3] were 0.17 µM, 0.042 nM and 0.38 nM, respectively.
`CN(C)CC#Cc1ccc(OCCCc2sc(N3CCc4cccc(C(=O)Nc5nc6ccccc6s5)c4C3)nc2C(=O)O)cc1`: the inhibition constant (Ki) in data set [2] turned out to be 0.02 nM; in data set [3], 0.28 nM. The EC50 in [4] was 0.6 µM.
For `CN(C)CC#Cc1ccc(OCCCc2sc(N3CCc4cccc(C(=O)Nc5nc6ccccc6s5)c4C3)nc2C(=O)O)cc1F`, the Ki is 0.088 µM in data set [1], 0.01 nM in data set [2] and 1.12 nM in data set [3]. In data set [4], the EC50 worked out at 0.051 µM.
As for `O=C(Nc1nc2ccccc2s1)c1cccc2c1CN(c1nc(C(=O)O)c(CCOc3ccc(-n4ncc5cncnc54)cc3)s1)CC2` [A-1107969], the values for the inhibitory constant (Ki) in data set [1], in data set [2] and in [3] were 0.09 µM, 12.4 nM and 320 nM, respectively.
For the compound `CN(C)CC#Cc1ccc(OCCCc2sc(N3CCc4cccc(C(=O)Nc5nc6ccccc6s5)c4C3)nc2C(=O)O)c(F)c1` [A-1155463], the Ki was 0.08 µM in data set [1]; less than 0.01 nM in [2]; greater than 0.44 µM in data set [7]; 0.1 nM in data set [3]; 0.019 µM in data set [8]. The inhibition result in [6] is “Active”. The same compound showed an AUC in [9] of 9.19 µM·h. Further, the inhibition entry in [10] is “inactive”. In data set [11], the concentration at 12 h was 0.18 µM. Moreover, in data set [12], the Cmax is 1.8 µM. In addition, in data set [13], the time of peak concentration (Tmax) came to 2 h. Further, the Imax in data set [14] was 44%. In addition, the EC50 in data set [4] turned out to be 0.065 µM.
As for `O=C(Nc1nc2ccccc2s1)c1cccc2c1CN(c1nc(C(=O)O)c(CCCOc3cccc(-n4ncc5cncnc54)c3)s1)CC2`, the Ki worked out at 0.22 µM in [1], 0.34 nM in [2] and 10.4 nM in data set [3].
Consider `O=C(Nc1nc2ccccc2s1)c1cccc2c1CN(c1nc(C(=O)O)c(CCCCOc3ccc(-n4ncc5cncnc54)cc3)s1)CC2`, for which, in data set [3], the Ki came out at 55.4 nM.
With `NCc1ccc(OCCCc2sc(-c3ccc4c(c3)/C(=N/Nc3nc5ccccc5s3)CCC4)nc2C(=O)O)cc1`, the EC50 in [15] came out at 0.55 µM.
For the compound `O=C(Nc1nc2ccccc2s1)c1cccc2c1CN(c1nc(C(=O)O)c(CCCOc3ccc(-n4cccn4)cc3)s1)CC2`, the values for the Ki in data set [1], in [2] and in data set [3] were 0.15 µM, less than 0.01 nM and 0.99 nM, respectively.
In the case of `CN(C)CC#Cc1ccc(OCCCc2sc(N3CCc4cccc(C(=O)Nc5nc6ccccc6s5)c4C3)nc2C(=O)O)c(Cl)c1`, the Ki in [1] amounted to 0.28 µM; in [3] it was 0.41 nM. In [4], the concentration giving a half-maximal response (EC50) is 0.18 µM.

The values are drawn from ChEMBL document CHEMBL3351549, “Discovery of a Potent and Selective BCL-XL Inhibitor with in Vivo Activity” (ACS Med Chem Lett, 2014).
